The text below walks through data of PubChem BioAssay.

One may read the viability as a read-out of living cells in per cent, often relative to untreated cells. What is called inhibition is the relative decrease from the control value, in per cent.

Assay [1] is described as follows: OD615 S. cerevisiae growth inhibition, permissive medium, pilot counter-assay, permissive growth control for S. cerevisiae lifespan shortening project (AID 705;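 active = growth inhibition above 25% in both replicates, a cutoff set 3 SD above the mean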). The conditions noted are these: OD615, 24 h, at 10 µM, hits give high values. Summed up: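 System: Engineered DeaD yeast | Buffer or medium: SC raffinose/galactose permissive medium | Doses: 10 µM single dose, 0.25% DMSO | Times: 24 h exposure, 30 °C | Measured by: OD615 turbidity read | Read-out: Yeast growth inhibition indicated by reduced 24 h OD615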

A short description of assay [2]: Restrictive medium S. cerevisiae growth inhibition, OD615, pilot screen of yeast lifespan reduction project, restrictive growth control (AID 706;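 active = growth inhibition above a set limit, 3 SD over mean compound inhibition, in both replicates, cut at about 43% in these data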;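 note: modified DeaD lifespan yeast strain shifted to restrictive glucose medium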). The conditions noted are these: OD615, 48 h, at 10 µM, hits give high values. Summed up: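 Assay system: engineered S. cerevisiae DeaD strain; Buffer or medium: CSMM-D glucose medium; Dosing: 10 µM compound, 0.25% DMSO; Times: cell pre-growth 4 h, compound exposure 48 h, 30 °C; Detection: absorbance (optical density) measured at 615 nm.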

A short description of assay [3]: viability gain of MRP-1-high H69AR cells under doxorubicin, pilot screen, MRP-1 activator project, CellTiter-Glo, duplicate (AID 807;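 active = viability increase at or above a cutoff of the median across tested compounds plus 3 SD, cut at about 8.5% in these data, passing the limit was not always enough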;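 note: compound pretreatment 18-22 h then 72 h combined with doxorubicin; 0% = doxorubicin alone and 100% = vehicle without doxorubicin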). The settings on record: H69AR viability with doxorubicin, CellTiter-Glo luminescence; at 10 µM; hits give high values. (In general: Cellular ATP, detected with luciferase, serves as a proxy for viable cell number.)
The nature of assay [4]: growth suppression of beta-catenin knockout HCT116, pilot screen, human colon tumor cells (AID 823;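 active = cell viability at or below a set limit in both duplicate runs, the limit being the all-compound median minus 4 SD, cut at about 23% in these data, passing the limit was not always enough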;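 note: 0% = wells killed by 20 µM Hyamine and 100% = untreated DMSO cell wells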). The conditions noted are these: CellTiter-Glo, 60 h, at 10 µM, hits give low values.
A short description of assay [5]: growth suppression of PTEN-deleted HCT116, pilot screen, cell-based, HCT116 clonal line, CellTiter-Glo (AID 824).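 Note: 0% = 20 µM Hyamine control and 100% = vehicle cell control.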 The settings on record: 60 h, at 10 µM, hits give low values.
A short description of assay [6]: inhibitors of the yeast RAM network, pilot screen, dse1pr::URA3 reporter, 5-FOA selection (AID 869;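 active = inhibition over a set limit, the all-compound mean plus 3 SD, in both replicate runs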;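 note: 0% = DMSO wells with no growth and 100% = 10 µM 1-NA-PP1 with full growth; RAM network block rescues cells from 5-FOA so hits raise OD615 growth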). The settings on record: S. cerevisiae dse1pr::URA3 5-FOA growth, OD615, 2 d; at 10 µM; hits give high values; strain carries analog-sensitive mutant Cbk1 kinase.
A short description of assay [7]: RAM signaling pathway blockade in yeast – S. cerevisiae, Pdr1DBD-CYC8 efflux-inhibited sensitized strain, primary screen (AID 1298;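 active = RAM network inhibition above 8.4% in each of two replicates, 3 SD over the compound average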;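 note: 0% = DMSO untreated cells without growth and 100% = 10 µM 1-NA-PP1 full growth; higher means more yeast growth rescued from 5-FOA killing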). The conditions noted are these: S. cerevisiae cbk1-as DSE1-URA3 strain, 5-FOA growth OD615, 2 d; at 50 µM; hits give high values.

Unmarked numbers belong to inactive results. Results filed as inconclusive are left out. Calls of active or inactive are those of the source.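 Rule for the calls, unless noted: active = viability at or below 27.92% in each of two runs, the all-compound median minus 4 SD; inconclusive = no clear call, values can overlap the other calls; inactive = the rest.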

With `O=C(CNS(=O)(=O)c1cccs1)Nc1ccc2c(c1)OCCO2`, the growth inhibition in assay [1] was -22.3%; in assay [2], -6.7%. The viability increase in assay [3] was -1.78%. Besides, the viability in assay [4] was 89.2%; in assay [5], 90.9%. The inhibition in assay [6] is 1.3%. In assay [7], the RAM network inhibition was 0.67%.
Take `O=C1C(Cl)=C(N2CCCCCC2)C(=O)N1c1ccccc1`: the growth inhibition was -12.4% in assay [1] and -16.4% in assay [2]. In addition, in assay [3], the viability increase was -0.88%. The viability in assay [4] was 91.3%; in assay [5], 93.2%. The inhibition in assay [6] is 0.8%. Further, in assay [7], the RAM network inhibition was 3.09%.
In the case of `CC(O)Cc1nsc(NC(=O)c2cccs2)n1` (stereo unspecified), the growth inhibition in assay [1] was -11.4%; in assay [2] it was -8.99%. The viability increase in assay [3] is -0.55%. Further, the figures for the viability in assay [4] and in assay [5] were 104% and 100%, respectively. The inhibition in assay [6] was 0.84%. For the same molecule, the RAM network inhibition in assay [7] was 0.26%.
With `CC1(C)Cc2c(C#N)c(N)sc(=S)c2CO1`, the growth inhibition in assay [1] is 21.9%; in assay [2], 67% (active). For the same molecule, in assay [3], the viability increase was -1.77%. The viability in assay [4] was 101%; in assay [5] it was 106%. Moreover, the inhibition in assay [6] is 1.27%. Also, in assay [7], the RAM network inhibition is 2.98%.
`O=C(O)c1cccnc1SC1CC(=O)N(c2cccc(C(F)(F)F)c2)C1=O` (stereo unspecified): the growth inhibition in assay [1] is -15.3%; in assay [2], -3.59%. The viability increase in assay [3] is 0.62%. The viability in assay [4] was 103%; in assay [5] it was 101%. Moreover, the inhibition in assay [6] was 1.56%. Moreover, in assay [7], the RAM network inhibition is 3.58%.
Take `O=C(NCc1ccco1)c1cc(S(=O)(=O)N2CCOCC2)ccc1Cl`: the figures for the growth inhibition in assay [1] and in assay [2] were -8.68% and -8.34%, respectively. The viability increase in assay [3] was -3.24%. For the same molecule, the viability in assay [4] is 86.2%; in assay [5], 95.2%. Besides, the inhibition in assay [6] is 3.05%. Also, the RAM network inhibition in assay [7] was 1.96%.
As for `NC(=O)C1(N2CCCCC2)CCN(C(=O)CCCn2c(=O)[nH]c3ccsc3c2=O)CC1`, the results for the growth inhibition in assay [1] and in assay [2] were -6.16% and 2.1%, respectively. The viability increase in assay [3] was -1.61%. Further, the figures for the viability in assay [4] and in assay [5] were 93.5% and 91.6%, respectively. In addition, the inhibition in assay [6] was 1.89%. For the same molecule, the RAM network inhibition in assay [7] is 0.48%.
In the case of `O=C1NC(=O)C(CC(=O)N(Cc2ccco2)C2(C(=O)NC3CCCCC3)CCCCC2)N1` (stereo unspecified), the growth inhibition in assay [1] was -7.57%; in assay [2] it was -7.79%. In addition, in assay [3], the viability increase was -2.17%. Moreover, the viability in assay [4] was 104%; in assay [5], 93.4%. Moreover, the inhibition in assay [6] is -0.005%. In assay [7], the RAM network inhibition was 2.23%.
As for `CCOC(=O)CSC(CC)C(=O)Nc1nnc(CC)s1` (stereo unspecified), the figures for the growth inhibition in assay [1] and in assay [2] were -15.4% and -6%, respectively. Moreover, in assay [3], the viability increase was 2.67%. The figures for the viability in assay [4] and in assay [5] were 102% and 96.6%, respectively. Also, in assay [6], the inhibition is 0.62%. Besides, in assay [7], the RAM network inhibition is -0.27%.
Turning to `Brc1ccc(-c2noc(CCc3ccccc3)n2)o1`, the growth inhibition in assay [1] was -9.63%; in assay [2], 2.66%. For the same molecule, the viability increase in assay [3] was 1.58%. Also, the viability in assay [4] is 102%; in assay [5], 96.9%. Further, the inhibition in assay [6] is 3.12%. For the same molecule, in assay [7], the RAM network inhibition is 0.73%.
Turning to `COc1ccc(OCc2nnc3n2N=C(c2ccc(C)cc2)CS3)cc1`, the growth inhibition in assay [1] is -3.36%; in assay [2], -2.56%. In assay [3], the viability increase is 2.3%. Further, the viability in assay [4] was 95.4%; in assay [5], 82.1%. Besides, the inhibition in assay [6] is 1.57%. The RAM network inhibition in assay [7] was 2.58%.
Consider `CCN(CC)C1=CC(=O)OC12CCCCC2`, for which the growth inhibition is -13.1% in assay [1] and 0.735% in assay [2]. Also, in assay [3], the viability increase is -2.99%. In addition, the viability in assay [4] is 98.5%; in assay [5] it was 93.7%. In addition, the inhibition in assay [6] was 2.08%. The RAM network inhibition in assay [7] was 9.79%.
As for `O=C1CCCC(O)=C1C1C2=C(CCCC2=O)Oc2ccccc21` (stereo unspecified), the growth inhibition in assay [1] was -12.6%; in assay [2] it was -10.5%. Further, in assay [3], the viability increase was -5.35%. The viability in assay [4] is 91.6%; in assay [5] it was 90.1%. In assay [6], the inhibition was 2.33%. In addition, the RAM network inhibition in assay [7] is 3.55%.
On to `COCCNC(=O)c1cc(-c2ccccc2OC)on1`, for which the growth inhibition in assay [1] was 5.14%; in assay [2], 11.4%. Moreover, in assay [3], the viability increase is -5.78%. The viability in assay [4] was 62.3%; in assay [5], 55.5%. Besides, the inhibition in assay [6] was -0.05%. For the same molecule, the RAM network inhibition in assay [7] was 2.09%.
On to `CC(=N)C1=C(O)CC(C)(C)CC1=O`, for which the growth inhibition in assay [1] is -7.31%; in assay [2], -1.06%. The viability increase in assay [3] is 0.77%. Besides, the viability in assay [4] is 94.9%; in assay [5], 105%. The inhibition in assay [6] was 1.49%. Moreover, the RAM network inhibition in assay [7] is 2.39%.
For the molecule `Cc1c(C(=O)O)oc2ccc(S(=O)(=O)N3CCCCC3C(=O)O)cc12` (stereo unspecified), the growth inhibition is 4.47% in assay [1] and -3.15% in assay [2]. The viability increase in assay [3] is -0.18%. Also, the viability was 97.1% in assay [4] and 101% in assay [5]. Also, the inhibition in assay [6] is 1.12%. For the same molecule, in assay [7], the RAM network inhibition was 5.52%.
As to `CC(C)N1C(=O)CCC1C(=O)N1CCN(c2ccccn2)CC1` (stereo unspecified), the figures for the growth inhibition in assay [1] and in assay [2] were -11.9% and -15.7%, respectively. The viability increase in assay [3] was 0.54%. For the same molecule, the values for the viability in assay [4] and in assay [5] were 107% and 103%, respectively. Also, in assay [6], the inhibition is 0.845%. The RAM network inhibition in assay [7] is 1.45%.
For the molecule `Cc1ccc(C(=O)Nc2ccccc2NC(=O)c2ccc(C)o2)o1`, the results for the growth inhibition in assay [1] and in assay [2] were -1.73% and 8.06%, respectively. Moreover, the viability increase in assay [3] is -3.39%. For the same molecule, the viability in assay [4] is 93.2%; in assay [5] it was 91.6%. In assay [6], the inhibition was 1.41%. For the same molecule, the RAM network inhibition in assay [7] was 3.58%.
